Ecoli rRNA inh: inhibits bacterial ribosomal RNA function over humanized ribosomes; E. coli WT GFP vs humanized-ribosome RFP mutants, fluorescence, 24 h; hits give low values; DMSO median 0, no signal -100; GFP signal change (wild-type ribosome), % (test concentration not listed); actives 1.6% (n = 350,000); AID 720706;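 active means significant combined selectivity score with lowered wild-type GFP, culture density cut under 30%, mutant RFP and density less affected; inactive means any of these conditions unmet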
Cneo AK release: causes C. neoformans cell lysis | adenylate kinase release luminescence, 4 h; normalised: neutral wells 0, clomiphene wells 100 | lysis activity, % at 15 µM | actives 0.2% (n = 360,000);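 active means mean lysis activity across replicates of at least 80%, whatever share of replicates individually reach that level; inactive means mean lysis activity below 80%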
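read-out = cell lysis signal | test system = log-phase Cryptococcus neoformans yeast cells | input = cells at 5 × 10^6 per mL | medium = fresh YPD growth medium | signal = luminescent adenylate kinase detection reagent | timing = 4 h at 37 °C static, read 1 h later | dosing = single dose | controls = Clomiphene as positive lysis control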
S100A4 MyoIIA: inhibitors of human S100A4 binding to myosin IIA peptide. P26447. inhibition, % at 10.7 µM. S100A4/TAMRA-MyoIIA peptide fluorescence polarization. actives 0.14% (n = 360,000). AID 652163;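 active means mean inhibition of at least 70% across replicates, with every replicate also reaching that level; inconclusive means mean inhibition reaches 70% but some replicates fall short; inactive means mean inhibition below 70%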
Target sequence (P26447 whole entry, looked up): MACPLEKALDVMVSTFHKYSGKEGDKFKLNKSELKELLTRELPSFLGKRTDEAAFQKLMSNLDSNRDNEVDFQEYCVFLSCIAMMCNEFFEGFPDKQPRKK
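incubation = readout 5 min after mixing, signal stable up to 60 min | system = S100A4 monomer protein | buffer or medium = HEPES pH 7.2 with CaCl2, KCl, NaCl, DTT, Triton | benchmarks = neutral control DMSO, positive control TFP | also added = fluorescent myosin IIA peptide, 5 nM | compound dosing = one concentration per compound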
SIRT5 block: sirtuin-5 (human) deacylase inhibition; Q9NXA8; Purified SirT5, succinyl-peptide AMC, trypsin-coupled fluorescence; inhibition, % at 15 µM; actives 1.1% (n = 330,000); AID 652115; in the data active means inhibition above about 15%; inconclusive means no clear call, values can overlap the other calls
Target sequence (Q9NXA8 whole entry, looked up): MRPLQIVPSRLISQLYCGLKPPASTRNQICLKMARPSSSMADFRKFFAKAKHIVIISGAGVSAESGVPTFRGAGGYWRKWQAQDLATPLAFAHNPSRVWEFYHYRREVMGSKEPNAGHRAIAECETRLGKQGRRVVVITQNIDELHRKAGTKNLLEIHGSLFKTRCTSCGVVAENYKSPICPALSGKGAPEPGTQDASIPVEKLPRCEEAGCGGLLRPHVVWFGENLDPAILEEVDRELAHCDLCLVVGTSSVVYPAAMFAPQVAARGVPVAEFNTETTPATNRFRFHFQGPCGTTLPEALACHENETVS
PGC1a acetyl inh: PGC1a acetylation modulation, inhibitor mode; U2OS PGC1a acetylation, AlphaScreen anti-acetyl-lysine; with virally co-expressed GCN5 acetyltransferase; AID 651687; inhibition, % at 15.6 µM; actives 0.17% (n = 350,000);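 active means every replicate shows inhibition of at least 40%; inconclusive means mean inhibition at least 40% but some replicate below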
Statin myotox sup: suppression of simvastatin myotoxicity; C2C12 myotubes + simvastatin, ATP luminescence, 48 h; scaled: DMSO 0, geranylgeraniol control 100; rescue of ATP level, % at 7.49 µM; actives 0.78% (n = 330,000); AID 602340;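 active means mean ATP rescue above about 67%, or every replicate alone reaching that limit, limit read from the data, passing the limit was not always enough; inconclusive means no clear call, values can overlap the other calls; inactive means mean under the limit and some replicate under it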;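 further: myotubes were challenged with 10 µM simvastatin during compound exposure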
AID977621: growth inhibition of wild-type GFP E. coli, dose response, H69 mutant RFP, cherry-pick | AID 977621 | shares compounds with Ecoli rRNA inh | 1,900 tested, under 10 active | E. coli wild-type GFP strain growth, fluorescence, 24 h | activity change, negative = inhibition at 50 µM;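 active means Wild-type ribosome reporter drop at least double the humanized mutant ribosome reporter drop, growth loss under a set limit; inconclusive means no clear call, values can overlap the other calls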;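 further: wild-type GFP and H69 mutant RFP strains grown together 50/50 in each well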
AID977628: growth of wild-type and h24-humanized E. coli strains – h24 mutant RFP vs wild-type GFP, cherry-pick, dose response. shares compounds with Ecoli rRNA inh. E. coli WT GFP strain growth, fluorescence, 24 h. activity change, negative = inhibition at 50 µM. 1,900 tested, under 10 active. AID 977628;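 active means compound lowering the normal-ribosome reporter at least twice as much as the humanized-ribosome reporter, growth loss under a set limit; inconclusive means no clear call, values can overlap the other calls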;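 further: wild-type GFP and h24 humanized RFP strains co-cultured 1 to 1 per well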
Numbers stand for hits; . = inactive; ? = inconclusive; / = no result given. Only some compounds are listed: those with a hit (about 3% of all), similar ones and a draw of the others.

SMILES	Ecoli rRNA inh	Cneo AK release	S100A4 MyoIIA	SIRT5 block	PGC1a acetyl inh	Statin myotox sup	AID977621	AID977628
CNC(=O)c1ccsc1NC(=O)c1ccc2c(c1)CCCC2	-25.8	.	.	.	.	/	?	/
CC(C)C#Cc1cnc2c(c1)C(=O)N([C@@H](C)CO)C[C@H](C)[C@@H](CN(C)C(=O)C1CCC1)O2	.	.	.	.	.	.	/	/
O=C(CCl)N(c1ccccc1)c1c[nH]c2ccccc12	/	/	/	/	.	/	/	/
O=C(Cn1cc(COc2c(F)c(F)cc(F)c2F)nn1)c1ccc(O)cc1	-18.2	.	.	.	/	.	?	/
O=C(NCc1ccccc1)c1ccc(-c2cn[nH]c2)c2ccoc12	-20	.	.	.	.	.	.	.
C/C=C/c1cnc2c(c1)C(=O)N([C@@H](C)CO)C[C@H](C)[C@H](CN(C)S(=O)(=O)c1ccc(F)cc1)O2	.	.	.	.	.	.	/	/
COC(=O)CC1COc2ccccc2N1C(=O)c1ccc(Br)cc1 (stereo not drawn)	-24.8	.	.	.	.	.	.	.
O=C(CCc1ccc(O)c(O)c1)NNC(=S)NCCc1ccccc1	.	/	.	.	/	/	/	/
O=C(O)CC1(CC(=O)Nc2ccc3ccccc3c2)CCCCC1	/	.	/	/	.	.	/	/
CC(OC(=O)CCc1c[nH]c2ccccc12)C(=O)c1ccccc1 (stereo not drawn)	-24.8	/	.	.	.	/	/	?
NC(=O)c1cc(NC(=O)c2cc(Br)c(Br)s2)cc(C(N)=O)c1	-24	/	.	.	/	/	/	?
CC(C)[C@@H]1COCc2cn(nn2)CC[C@H](Cc2ccc(-c3ccccc3)cc2)C(=O)N1	.	/	/	/	/	/	/	/
COc1cc(C(=O)N2CCN(C(=O)C3CC3)CC2)cc(OC)c1OC	/	.	/	/	.	.	/	/
C=CCOc1c(Br)cc(/C=C2/NC(=S)N(C(C)=O)C2=O)cc1OC	.	/	.	.	/	/	/	/
Cc1cc([N+](=O)[O-])nn1CC(=O)Nc1cc(F)ccc1F	-18.2	/	.	.	/	/	.	?
C[C@@H]1CCCCO[C@@H](CN(C)C(=O)Nc2cccc3ccccc23)[C@@H](C)CN([C@@H](C)CO)C(=O)c2cc(NC(=O)Nc3cccc4ccccc34)ccc2O1	.	.	.	.	.	/	/	/
COCC(=O)Nc1ccc2c(c1)C(=O)N(C)[C@@H]1CC[C@@H](CC(=O)NCc3ccccc3F)O[C@@H]1CO2	.	.	.	.	.	.	/	/
Cc1noc(C)c1NC(=O)Nc1ccc2c(c1)C(=O)N([C@H](C)CO)C[C@H](C)[C@H](CN(C)C(=O)Nc1ccc3c(c1)OCO3)OCCCC[C@@H](C)O2	.	.	.	.	.	/	.	?
C[C@H]1CN([C@@H](C)CO)C(=O)c2c(c3ccccc3n2C)-c2ccccc2CO[C@@H]1CN(C)Cc1ccncc1	-29	.	.	.	.	/	/	.
CCn1c(-c2cc(-c3ccc(OC(C)C)cc3)nc3ccccc23)n[nH]c1=S	-28.5	.	.	.	.	.	/	?
O=S(=O)(c1cccc(-c2nc3ccccc3s2)c1)N1CCCC1	-22.1	.	.	.	.	.	.	?
O=C(C1CCCC1)N1CC2(C1)[C@@H](c1ccccc1)[C@@H](CO)N2Cc1nccs1	.	/	.	.	.	/	/	/
COc1ccc(C)cc1NC(=O)c1nn(C)c(C(=O)Nc2cc(C)ccc2OC)c1[N+](=O)[O-]	.	.	.	.	.	.	/	/
Nc1ncncc1-c1ccc2ccccc2c1	-32	.	.	.	/	.	.	?
C[C@@H]1CCCCO[C@H](CN(C)S(C)(=O)=O)[C@H](C)CN([C@@H](C)CO)C(=O)c2cc(NC(=O)Nc3cccc4ccccc34)ccc2O1	.	.	.	.	.	/	/	/
SMILES	Ecoli rRNA inh	Cneo AK release	S100A4 MyoIIA	SIRT5 block	PGC1a acetyl inh	Statin myotox sup	AID977621	AID977628
COCc1[nH]nc2c1C(c1ccc3c(c1)OCO3)N(c1ccc(OC)cc1)C2=O (stereo not drawn)	-30	/	.	/	/	/	.	.
Oc1ccc(Br)cc1CNc1nccs1	.	.	.	.	.	.	/	/
CCOC(=O)c1c(C)[nH]c(C(=O)COC(=O)c2cnc(C)cn2)c1C	/	.	/	/	.	.	/	/
O=C1NC(=O)/C(=C/c2ccccc2Cl)N1	.	.	.	.	.	.	/	/
CCN(c1ccccc1)S(=O)(=O)c1ccc(Cl)c(C(=O)NCc2ccco2)c1	-21	.	.	.	.	.	.	/
Cc1noc(C)c1NC(=O)N(C)C[C@@H]1OCCCC[C@@H](C)Oc2ccc(N(C)C)cc2C(=O)N([C@H](C)CO)C[C@@H]1C	.	/	/	/	.	.	/	/
COc1ccc(C(=O)Cn2c(C)nc([N+](=O)[O-])c2Br)cc1	-35	/	.	/	/	.	/	.
O=S(=O)(NCc1cc(-c2ccccc2)no1)c1ccccc1Cl	-21	/	.	.	.	/	.	.
CC1CN(CC(=O)Nc2nc3ccccc3s2)CC(C)O1 (stereo not drawn)	-14.7	.	.	/	.	.	.	?
O=C(Cc1ccccn1)N[C@@H]1CC[C@@H](CCn2cc(-c3ccc(F)cc3)nn2)O[C@@H]1CO	.	/	.	.	.	/	/	/
Cc1cc(C(=O)Nc2cccc3c2O[C@H](CN(C)S(=O)(=O)c2ccc(Cl)cc2)[C@H](C)CN([C@@H](C)CO)C3=O)n(C)n1	-24.5	.	.	.	.	.	.	?
CC(C)CNC(=O)c1cccc(NC(=O)C(C)Oc2ccccc2)c1 (stereo not drawn)	-24	/	.	.	.	/	.	.
COC(=O)c1c(C)oc(C)c1S(=O)(=O)NC(c1ccccc1)c1ccccc1	-34.8	.	.	.	.	.	.	/
C[C@@H]1CCCCO[C@H](CN(C)C)[C@H](C)CN([C@H](C)CO)C(=O)c2cc(NC(=O)Nc3ccc4c(c3)OCO4)ccc2O1	.	.	.	.	.	.	/	/
CCS(=O)(=O)N1CCN(c2ccnc3cc(Cl)ccc23)CC1	-21	.	.	.	.	/	.	/
C[C@@H]1CCCCO[C@@H](CN(C)C(=O)c2ccccc2)[C@H](C)CN([C@@H](C)CO)C(=O)c2cc(NC(=O)Cc3ccccc3)ccc2O1	-25.0	.	.	.	.	/	/	?
O=C1N[C@H](Cc2ccccc2)COCc2cn(nn2)CC[C@H]1Cc1cccc(Cl)c1	.	/	/	/	/	/	/	/
Cc1cccc(CNc2ncnc3ccc(-c4ccccc4Cl)cc23)c1	.	.	.	.	.	.	/	/
Clc1ccc(-c2csc(N/N=C/c3ccco3)n2)cc1	.	/	.	/	/	/	/	/
Cc1cc(=O)oc2c(C)c(OC(C)C(=O)NCC3CCC(C(=O)O)CC3)ccc12 (stereo not drawn)	/	.	.	/	.	.	/	/
C[C@@H](NC(=O)C[C@@H]1CC[C@@H]2[C@H](COC[C@H](O)CN2C)O1)c1ccccc1	.	.	.	.	.	.	/	/
